Laboratory results published in ChEMBL document CHEMBL1145564, “Discovery of N-[(3R,5R)-1-azabicyclo[3.2.1]oct-3-yl]furo[2,3-c]pyridine-5-carboxamide as an agonist of the alpha7 nicotinic acetylcholine receptor: in vitro and in vivo activity” (Bioorg Med Chem Lett, 2008).
Active and inactive are the calls of the source. No cut-off for these calls is given here.

Assays:
[1] = Apparent permeability from apical to basolateral side in dog MDCK cells; assay type: ADME, cell-based, Canis lupus familiaris
Summary of the method: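 MDCK monolayer permeability measured apical to basolateral, expressed as Papp (x10^-6 cm/s).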

[2] = biological target: Neuronal acetylcholine receptor subunit alpha-7 (Rattus norvegicus, UniProt Q05941); experiment: Displacement of [3H]MLA from alpha-7 nACh receptor in rat brain; assay type: tissue-based
Summary of the method: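 Rat brain homogenate binding with [3H]MLA; individual Ki values, mean ± SEM reported when more than 3 measurements.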

[3] = biological target: T1, Muscarinic acetylcholine receptor M2 (Homo sapiens) (UniProt P08172); experiment: Displacement of [3H]AF-DX384 from human muscarinic M2 receptor expressed in CHO cells at 10 uM; assay type: cell-based
T1 sequence (whole entry): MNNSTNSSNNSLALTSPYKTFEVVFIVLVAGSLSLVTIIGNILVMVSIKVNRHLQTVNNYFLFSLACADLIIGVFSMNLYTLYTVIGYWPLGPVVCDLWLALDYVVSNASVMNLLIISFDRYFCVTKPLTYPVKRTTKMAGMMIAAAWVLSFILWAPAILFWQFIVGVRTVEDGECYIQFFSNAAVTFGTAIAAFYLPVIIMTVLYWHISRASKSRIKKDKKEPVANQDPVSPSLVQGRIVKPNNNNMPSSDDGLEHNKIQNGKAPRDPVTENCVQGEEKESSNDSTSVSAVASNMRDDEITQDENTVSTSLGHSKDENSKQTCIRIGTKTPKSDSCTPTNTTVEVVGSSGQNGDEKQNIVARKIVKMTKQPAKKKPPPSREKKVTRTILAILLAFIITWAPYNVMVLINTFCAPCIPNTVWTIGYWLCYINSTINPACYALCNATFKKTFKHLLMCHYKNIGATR
Summary of the method: (§1)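 Human muscarinic receptors in transfected CHO cells; radioligands [3H]pirenzepine (M1), [3H]AF-DX 384 (M2), [3H]DAMP (M3); percent block at 10 µM.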

[4] = Ratio of drug level in brain to plasma in mouse at 10 mg/kg after 60 min; assay type: ADME, organism-based; parameters: dose 10 mg/kg
Summary of the method: (§2)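 Mouse brain uptake: brain and plasma concentrations after a 10 mg/kg dose, ratio taken at 5 and 60 min.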

[5] = Drug level in rat plasma at 0.24 mg/kg, iv after 30 mins; assay type: ADME, organism-based; parameters: dose 0.24 mg/kg, route intravenous
[6] = Drug level in rat brain at 1 mg/kg, sc twice daily for 6 days; assay type: ADME, organism-based; parameters: dose 1 mg/kg, route subcutaneous; settings: read-out: Drug uptake
Summary of the method: (§3)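 Rats dosed sc twice daily for 6 days with drug 1 mg/kg or 0.9% saline vehicle (n = 8). On day 7, amphetamine-induced gating deficit challenged with acute drug 1 mg/kg sc; brain and plasma exposures measured.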

Plasma [7] = experiment: Drug level in rat plasma at 1 mg/kg, sc; assay type: ADME, organism-based; parameters: dose 1 mg/kg, route subcutaneous; settings: in vivo
Summary of the method: (§4)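 Rats given amphetamine 1 mg/kg iv to disrupt gating, then test drug sc (0.01–1.0 mg/kg, n = 6-9). Gating is the conditioning/test EEG field potential ratio from paired tones at 0.5 Hz, monitored 30 min, expressed as % reversal. Brain and plasma levels taken about 37 min post-dose.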

[8] = Half life in Sprague-Dawley rat at 5 mg/kg, po; assay type: ADME, organism-based; parameters: dose 5 mg/kg, route oral; settings: in vivo
Summary of the method: (§5)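 Sprague-Dawley rats given a single 5.0 mg/kg oral dose; pharmacokinetic parameters derived from plasma.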

[9] = biological target: T2, Neuronal acetylcholine receptor subunit alpha-7 (Homo sapiens, UniProt P36544); experiment: Agonist activity at alpha7-5HT3 chimera expressed in human SH-EP1 cells by FLIPR assay; assay type: functional, cell-based
Target sequence in this assay (P36544 23-502 limits assumed): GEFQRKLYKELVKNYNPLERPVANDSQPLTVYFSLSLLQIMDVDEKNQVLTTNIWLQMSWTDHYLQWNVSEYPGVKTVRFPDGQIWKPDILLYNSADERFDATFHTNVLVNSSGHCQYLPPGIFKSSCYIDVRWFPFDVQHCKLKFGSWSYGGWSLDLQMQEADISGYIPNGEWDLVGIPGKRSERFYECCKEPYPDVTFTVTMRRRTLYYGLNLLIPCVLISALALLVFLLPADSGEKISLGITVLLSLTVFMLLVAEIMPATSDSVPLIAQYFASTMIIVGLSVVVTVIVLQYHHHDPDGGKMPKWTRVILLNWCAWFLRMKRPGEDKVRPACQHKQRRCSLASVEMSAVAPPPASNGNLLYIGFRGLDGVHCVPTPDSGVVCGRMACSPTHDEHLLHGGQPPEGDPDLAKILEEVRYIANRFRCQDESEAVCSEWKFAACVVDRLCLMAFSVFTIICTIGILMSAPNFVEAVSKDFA

Rattus norvegicus [10] = experiment: Reversal of amphetamine-induced auditory gating deficit in sc dosed rat auditory sensory gating model; assay type: functional; summary of the method: as §4
[11] = biological target: T3, Muscarinic acetylcholine receptor M1 (Homo sapiens) (UniProt P11229); experiment: Displacement of [3H]pirenzepine from human muscarinic M1 receptor expressed in CHO cells at 10 uM; assay type: cell-based; summary of the method: as §1
T3 sequence (whole entry): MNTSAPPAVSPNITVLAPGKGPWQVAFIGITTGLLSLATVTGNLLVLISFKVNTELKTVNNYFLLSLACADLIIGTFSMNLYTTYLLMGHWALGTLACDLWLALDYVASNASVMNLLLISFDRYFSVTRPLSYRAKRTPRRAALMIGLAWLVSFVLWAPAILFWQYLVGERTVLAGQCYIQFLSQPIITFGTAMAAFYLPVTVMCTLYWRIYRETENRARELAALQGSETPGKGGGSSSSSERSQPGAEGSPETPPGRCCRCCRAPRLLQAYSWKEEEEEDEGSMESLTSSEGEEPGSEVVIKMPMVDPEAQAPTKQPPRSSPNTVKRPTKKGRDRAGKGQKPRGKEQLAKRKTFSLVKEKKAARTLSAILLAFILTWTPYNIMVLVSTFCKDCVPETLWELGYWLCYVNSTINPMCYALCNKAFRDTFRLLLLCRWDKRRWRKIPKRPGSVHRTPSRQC

[12] = Toxicity in dog ECG model assessed as drug level causing no observable adverse effects; assay type: organism-based, Canis lupus familiaris; settings: in vivo, read-out: Activity
Summary of the method: (§6)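 Acute dog ECG cardiovascular safety study; no-observable-adverse-effect dose set, with Cmax measured at that dose.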

Brain [13] = experiment: Drug level in rat brain at 1 mg/kg, sc; assay type: ADME, organism-based; parameters: dose 1 mg/kg, route subcutaneous; settings: in vivo, read-out: Drug uptake; summary of the method: as §4
[14] = Clearance in Sprague-Dawley rat at 5 mg/kg, po; assay type: ADME, organism-based; parameters: dose 5 mg/kg, route oral; settings: in vivo; summary of the method: as §5
[15] = biological target: Neuronal acetylcholine receptor; alpha4/beta2 (Rattus norvegicus) (UniProt P09483+P12390); experiment: Displacement of [3H][…] from alpha-4-beta-2 nACh receptor in rat brain at 1 uM; assay type: tissue-based
Summary of the method: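 Rat brain homogenate binding using [3H][…]; percent block at 1 µM.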

Brain [16] = experiment: Drug level in rat brain at 0.01 mg/kg, sc; assay type: ADME, organism-based; parameters: dose 0.01 mg/kg, route subcutaneous; settings: in vivo, read-out: Drug uptake; summary of the method: as §4
Rattus norvegicus [17] = experiment: Reversal of amphetamine-induced auditory gating deficit in rat at 1 mg/kg, sc twice daily for 6 days; assay type: functional, organism-based; parameters: dose 1 mg/kg; summary of the method: as §3
[18] = biological target: T2, Neuronal acetylcholine receptor subunit alpha-7; experiment: Displacement of [3H]MLA from alpha-7 nACh receptor in human IMR32 cells; assay type: cell-based, IMR-32
Target sequence in this assay (P36544 whole entry): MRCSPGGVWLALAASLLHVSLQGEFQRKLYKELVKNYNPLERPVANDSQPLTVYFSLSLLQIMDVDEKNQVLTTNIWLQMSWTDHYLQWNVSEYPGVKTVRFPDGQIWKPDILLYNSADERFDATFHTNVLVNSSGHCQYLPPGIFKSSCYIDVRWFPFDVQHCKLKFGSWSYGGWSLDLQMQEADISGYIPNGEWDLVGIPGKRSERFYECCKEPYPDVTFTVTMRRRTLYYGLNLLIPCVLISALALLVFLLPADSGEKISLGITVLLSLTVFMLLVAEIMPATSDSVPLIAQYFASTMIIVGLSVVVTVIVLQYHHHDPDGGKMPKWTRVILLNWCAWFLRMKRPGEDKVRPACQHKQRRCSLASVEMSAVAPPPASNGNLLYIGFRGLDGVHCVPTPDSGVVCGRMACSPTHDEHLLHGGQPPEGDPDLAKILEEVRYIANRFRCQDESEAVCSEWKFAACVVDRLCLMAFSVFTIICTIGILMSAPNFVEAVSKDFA

[19] = Oral bioavailability in Sprague-Dawley rat at 5 mg/kg; assay type: ADME, organism-based; settings: in vivo; summary of the method: as §5
Brain [20] = experiment: Drug level in rat brain at 0.1 mg/kg, sc; assay type: ADME, organism-based; parameters: dose 0.1 mg/kg, route subcutaneous; settings: in vivo; summary of the method: as §4
[21] = Cmax in dog ECG model; assay type: ADME, organism-based, Canis lupus familiaris; settings: in vivo; summary of the method: as §6
[22] = biological target: Muscarinic acetylcholine receptor M3 (Homo sapiens) (UniProt P20309); experiment: Displacement of [3H]DAMP from human muscarinic M3 receptor expressed in CHO cells at 10 uM; assay type: cell-based; summary of the method: as §1
Rattus norvegicus [23] = experiment: Volume of distribution at steady state in Sprague-Dawley rat at 5 mg/kg, po; assay type: ADME, organism-based; parameters: dose 5 mg/kg, route oral; settings: in vivo; summary of the method: as §5
Plasma [24] = experiment: Drug level in rat plasma at 0.01 mg/kg, sc; assay type: ADME, organism-based; parameters: dose 0.01 mg/kg, route subcutaneous; settings: in vivo; summary of the method: as §4
[25] = Drug level in rat plasma at 1 mg/kg, sc twice daily for 6 days; assay type: ADME, organism-based; parameters: dose 1 mg/kg, route subcutaneous; summary of the method: as §3
[26] = Metabolic stability in human liver microsomes assessed as half life; assay type: ADME, Microsome
[27] = Ratio of drug level in brain to plasma in mouse at 10 mg/kg after 5 mins; assay type: ADME, organism-based; parameters: dose 10 mg/kg; summary of the method: as §2
[28] = biological target: T4, 5-hydroxytryptamine receptor 3A (Rattus norvegicus, UniProt P35563); experiment: Binding affinity to rat 5HT3 receptor
T4 sequence (P35563 whole entry): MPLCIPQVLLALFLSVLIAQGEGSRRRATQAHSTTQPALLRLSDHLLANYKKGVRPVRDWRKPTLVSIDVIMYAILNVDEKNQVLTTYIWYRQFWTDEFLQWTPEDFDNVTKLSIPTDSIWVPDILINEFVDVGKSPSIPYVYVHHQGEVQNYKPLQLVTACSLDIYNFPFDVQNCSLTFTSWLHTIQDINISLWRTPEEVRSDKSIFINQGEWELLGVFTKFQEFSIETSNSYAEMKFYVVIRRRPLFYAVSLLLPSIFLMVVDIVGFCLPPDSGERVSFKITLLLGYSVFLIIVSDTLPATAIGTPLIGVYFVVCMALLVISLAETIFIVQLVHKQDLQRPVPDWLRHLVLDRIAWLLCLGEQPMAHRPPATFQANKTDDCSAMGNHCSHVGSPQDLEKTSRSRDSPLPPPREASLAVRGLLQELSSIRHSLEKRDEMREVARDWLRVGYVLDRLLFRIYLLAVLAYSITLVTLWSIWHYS

Plasma [29] = experiment: Drug level in rat plasma at 0.1 mg/kg, sc; assay type: ADME, organism-based; parameters: dose 0.1 mg/kg, route subcutaneous; settings: in vivo; summary of the method: as §4
hERG (KCNH2) = hERG (KCNH2) (Homo sapiens, UniProt Q12809); experiment: Inhibition of human ERG expressed in HEK293 cells at 20 uM; assay type: cell-based; settings: HEK293 cells that express hERG
Summary of the method: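 Patch-clamp on hERG current (IKr) in HEK cells; percent inhibition at 20 µM; aqueous solubility checked by HPLC in pH 7 buffer.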

[30] = Metabolic stability in rat liver microsomes assessed as hepatic extraction ratio after 30 mins; assay type: ADME, Microsome
Summary of the method: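 Rat liver microsome incubation; stability reported as fraction of compound remaining after 30 min relative to t0 concentration.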

Neuronal acetylcholine receptor subunit alpha-7 (Rattus norvegicus, UniProt Q05941), sequence (Q05941 whole entry): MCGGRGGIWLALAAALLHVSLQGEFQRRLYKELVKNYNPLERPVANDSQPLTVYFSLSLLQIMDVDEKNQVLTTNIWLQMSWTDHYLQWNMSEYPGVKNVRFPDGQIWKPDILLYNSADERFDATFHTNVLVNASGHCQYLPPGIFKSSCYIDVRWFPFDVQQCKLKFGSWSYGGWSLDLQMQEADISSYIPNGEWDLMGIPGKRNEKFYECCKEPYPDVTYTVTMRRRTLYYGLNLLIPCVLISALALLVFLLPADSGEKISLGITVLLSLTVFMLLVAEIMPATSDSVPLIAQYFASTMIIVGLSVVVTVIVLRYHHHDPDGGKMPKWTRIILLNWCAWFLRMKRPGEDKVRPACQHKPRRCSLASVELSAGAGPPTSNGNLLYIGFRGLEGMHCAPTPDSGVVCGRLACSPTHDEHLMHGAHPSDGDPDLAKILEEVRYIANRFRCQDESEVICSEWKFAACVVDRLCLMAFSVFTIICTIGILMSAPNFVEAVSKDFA
hERG (KCNH2), sequence (Q12809 whole entry): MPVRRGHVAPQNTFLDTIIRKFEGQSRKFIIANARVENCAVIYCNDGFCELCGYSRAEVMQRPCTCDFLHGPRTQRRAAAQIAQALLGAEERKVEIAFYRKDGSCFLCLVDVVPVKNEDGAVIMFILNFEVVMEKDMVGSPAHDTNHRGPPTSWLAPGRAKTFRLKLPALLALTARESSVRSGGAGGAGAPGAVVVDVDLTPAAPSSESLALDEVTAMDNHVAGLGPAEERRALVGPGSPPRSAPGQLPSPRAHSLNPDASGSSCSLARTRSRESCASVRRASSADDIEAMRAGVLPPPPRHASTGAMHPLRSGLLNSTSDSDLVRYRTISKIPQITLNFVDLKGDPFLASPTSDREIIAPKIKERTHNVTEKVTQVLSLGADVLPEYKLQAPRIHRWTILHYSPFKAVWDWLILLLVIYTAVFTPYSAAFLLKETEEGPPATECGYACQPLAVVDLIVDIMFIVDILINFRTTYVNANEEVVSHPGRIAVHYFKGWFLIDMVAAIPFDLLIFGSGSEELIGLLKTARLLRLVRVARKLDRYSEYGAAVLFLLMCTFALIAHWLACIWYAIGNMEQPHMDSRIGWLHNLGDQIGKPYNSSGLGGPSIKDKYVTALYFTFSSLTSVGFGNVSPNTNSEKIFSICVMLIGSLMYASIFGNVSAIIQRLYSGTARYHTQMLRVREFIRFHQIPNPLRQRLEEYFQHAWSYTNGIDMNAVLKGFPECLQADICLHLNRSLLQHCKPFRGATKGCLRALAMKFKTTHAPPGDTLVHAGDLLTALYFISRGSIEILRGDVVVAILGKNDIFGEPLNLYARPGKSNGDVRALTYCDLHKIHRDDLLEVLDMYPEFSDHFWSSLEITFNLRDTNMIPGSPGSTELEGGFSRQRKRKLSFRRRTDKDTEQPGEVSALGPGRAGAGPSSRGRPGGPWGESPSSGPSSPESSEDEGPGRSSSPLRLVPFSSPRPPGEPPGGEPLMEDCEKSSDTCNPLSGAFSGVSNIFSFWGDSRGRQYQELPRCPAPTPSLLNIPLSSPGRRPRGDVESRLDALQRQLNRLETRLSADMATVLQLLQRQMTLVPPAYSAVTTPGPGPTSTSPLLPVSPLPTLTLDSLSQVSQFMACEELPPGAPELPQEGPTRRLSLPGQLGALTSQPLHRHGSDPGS
Muscarinic acetylcholine receptor M3 (Homo sapiens), sequence (P20309 whole entry, looked up): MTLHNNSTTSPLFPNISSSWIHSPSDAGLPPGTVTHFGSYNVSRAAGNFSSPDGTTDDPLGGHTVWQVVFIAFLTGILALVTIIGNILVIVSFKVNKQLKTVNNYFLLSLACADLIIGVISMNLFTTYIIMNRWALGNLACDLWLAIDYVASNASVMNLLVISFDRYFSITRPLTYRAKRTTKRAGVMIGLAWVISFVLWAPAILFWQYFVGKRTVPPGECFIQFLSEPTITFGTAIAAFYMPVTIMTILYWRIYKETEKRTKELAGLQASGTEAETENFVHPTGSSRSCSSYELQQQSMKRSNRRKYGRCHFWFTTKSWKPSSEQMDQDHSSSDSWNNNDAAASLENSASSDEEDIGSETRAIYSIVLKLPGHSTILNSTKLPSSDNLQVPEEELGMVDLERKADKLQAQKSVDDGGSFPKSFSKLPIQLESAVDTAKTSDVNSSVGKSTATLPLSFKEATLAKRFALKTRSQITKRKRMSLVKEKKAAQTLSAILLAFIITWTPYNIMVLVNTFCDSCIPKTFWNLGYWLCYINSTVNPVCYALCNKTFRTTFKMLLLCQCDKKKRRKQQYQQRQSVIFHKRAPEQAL

SMILES: O=C(N[C@@H]1C[C@H]2CCN(C2)C1)c1cc2ccoc2cn1
- Papp A→B [1]: 21 ×10⁻⁶ cm/s
- Ki [2]: 2.9 nM
- Activity [3]: 25%
- Kp at 1 h [4]: 1.88
- concentration at 0.5 h [5]: 130 nM
- concentration at 144 h [6]: 350 nM
- concentration (Plasma [7]): 1100 nM
- half-life [8]: 48 min
- EC50 [9]: 46 nM
- Activity (Rattus norvegicus [10]): Dose-dependent effect
- minimal effective dose (Rattus norvegicus [10]; read-out: MED): 0.1 mg/kg
- Activity [11]: 16%
- NOAEL [12]: 40 mg/kg
- concentration (Brain [13]): 1200 nM
- CL/F [14]: 72 mL/min/kg
- Activity [15]: < 1%
- concentration (Brain [16]): 5.3 nM
- Activity (Rattus norvegicus [17]): Active
- Ki [18]: 9 nM
- bioavailability [19]: 40%
- concentration (Brain [20]): 47 nM
- Cmax [21]: 22000 nM
- Activity [22]: 15%
- Vdss (Rattus norvegicus [23]): 2.4 L/kg
- concentration (Plasma [24]): 12 nM
- concentration at 144 h [25]: 490 nM
- half-life [26]: > 120 min
- Kp at 5 min [27]: 1.52
- Ki [28]: 350 nM
- concentration (Plasma [29]): 60 nM
- inhibition at 20 µM (hERG (KCNH2)): 25%

SMILES: O=C(N[C@@H]1C[C@H]2CCN(C2)C1)c1cc2sccc2cn1
- Ki [2]: 7 nM
- hepatic extraction ratio at 0.5 h [30]: 0.71
- EC50 [9]: 70 nM

SMILES: O=C(N[C@H]1CN2CCC1CC2)c1ccc(Cl)cc1 [PNU-282987]
- hepatic extraction ratio at 0.5 h [30]: < 0.27
- EC50 [9]: 128 nM

SMILES: O=C(N[C@@H]1C[C@H]2CCN(C2)C1)c1ccc2occc2c1
- Papp A→B [1]: 3.8 ×10⁻⁶ cm/s
- Ki [2]: 6.2 nM
- Kp at 1 h [4]: 1.15
- hepatic extraction ratio at 0.5 h [30]: < 0.27
- EC50 [9]: 81 nM
- Kp at 5 min [27]: 0.27

SMILES: O=C(N[C@@H]1C[C@H]2CCN(C2)C1)c1ccc(Cl)cc1
- hepatic extraction ratio at 0.5 h [30]: 0.37
- EC50 [9]: 190 nM
